Each structure is given as a SMILES string. Screen size: about 260,000 compounds; about 960 (0.37%) were called active. This is one part of a sample in which actives are shown more often than they occur. Unmarked numbers belong to inactive results.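 The calls were made as follows: active = mean E-selectin-positive cell signal at least 10% of the positive control, reached in at least 60% of replicates, without over 20% cell loss; inconclusive = no rule given, readout overlaps actives, possibly toxicity-flagged; inactive = the rest, including those meeting only one limit.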

Chain of E-selectin (Homo sapiens) (P16581 whole entry, looked up): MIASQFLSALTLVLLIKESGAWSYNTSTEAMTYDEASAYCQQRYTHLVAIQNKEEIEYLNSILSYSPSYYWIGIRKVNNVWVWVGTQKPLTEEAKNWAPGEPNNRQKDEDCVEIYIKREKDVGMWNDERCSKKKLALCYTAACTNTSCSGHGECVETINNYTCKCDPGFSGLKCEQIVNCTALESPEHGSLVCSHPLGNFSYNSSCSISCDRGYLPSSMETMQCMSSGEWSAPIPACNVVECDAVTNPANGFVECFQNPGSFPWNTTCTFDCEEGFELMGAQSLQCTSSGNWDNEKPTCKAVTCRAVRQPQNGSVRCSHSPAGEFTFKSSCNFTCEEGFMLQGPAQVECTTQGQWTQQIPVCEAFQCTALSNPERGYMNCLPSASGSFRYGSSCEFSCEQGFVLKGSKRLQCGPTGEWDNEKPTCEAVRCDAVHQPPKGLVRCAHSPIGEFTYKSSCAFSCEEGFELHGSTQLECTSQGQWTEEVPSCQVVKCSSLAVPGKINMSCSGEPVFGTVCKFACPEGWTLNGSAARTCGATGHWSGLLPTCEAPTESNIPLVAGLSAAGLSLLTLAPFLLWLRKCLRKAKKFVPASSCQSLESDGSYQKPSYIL

The test addresses E-selectin (Homo sapiens) (UniProt P16581). Put plainly: E-selectin induction in HUVECs, primary screen, imaging, HUVEC, immunofluorescence imaging, single point (AID 686992).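 Also: signal is the percent of cells scored E-selectin positive by PE staining.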 The following applies: at 7.58 µM, active compounds read high, normalized: neutral wells 0, TNF-alpha wells 100. The gist of the method: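 Test system – human umbilical vein endothelial cells (HUVEC), E-selectin induction · Input – 3,000 HUVEC seeded per well · Buffer or medium – EGM-2, gelatin · Compound dosing – single-point compound dose · Detection – immunofluorescence imaging · Measure – percent E-selectin-positive cells · Controls – TNF-alpha high, DMSO low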
On to `CSc1ccc(CN2CCC2(C)C(=O)NCc2ccccc2Br)cc1` (centres undefined), for which the activation was -0.129%.
The same measure for `C[C@H]1CN([C@@H](C)CO)C(=O)c2cc(Br)cnc2O[C@H]1CN(C)Cc1cccc(F)c1`: 87.1% (active).
To `CC(C)C[C@H]1CN([C@@H](CC(C)C)CN2CCC[C@@H]2CN2C(=O)C(=O)NC[C@@H]2Cc2ccccc2)C(=O)C(=O)N1CCc1ccccc1` belongs 0.726%; to `COc1cc(OC)cc(-c2cc3ccc(F)cc3cn2)c1`, 0.221%.
Turning to `COc1cccc2cc(S(=O)(=O)c3ccc(C)cc3)/c(=N/NS(=O)(=O)c3ccc(C)cc3)oc12`, the activation was 0.616%.
Take `CC(C)NC(=O)Nc1ccc2c(c1)C(=O)N([C@@H](C)CO)C[C@@H](C)[C@H](CN(C)Cc1ccc(C(=O)O)cc1)O2`: the activation is 56.9% (active).
To `C[C@H](CO)N1C[C@H](C)[C@@H](CN(C)C(=O)Nc2cccc3ccccc23)Oc2c(NS(=O)(=O)c3ccccc3)cccc2C1=O` belongs -0.43%.
Take `CCOC(=O)C1=C(C(=O)OCC)C2N(Cc3ccc(C#N)cc3)c3ccccc3[C@@]23C[C@@H](C(=O)OC)N(S(=O)(=O)c2ccc(F)cc2)C3=N1` (some centres undefined): the activation is -0.148%.
To `Cc1ccccc1-c1csc(C(O)c2cccc(Cl)c2)n1` (centres undefined) belongs 0.0645%; to `CO[C@H]1CN(C)C(=O)c2cc(NC(=O)C3CCOCC3)ccc2OC[C@@H](C)N(Cc2cccnc2)C[C@@H]1C`, -0.0535%.
With `COc1ccc(NC(=O)CCCOc2ccc(C(C)=O)cc2)cc1S(=O)(=O)N1CCCCC1`, the activation is -6.06%.
On to `CCC(=O)N1CC2(C1)[C@H](c1ccc(-c3ccc(C)cc3)cc1)[C@H](CO)N2S(C)(=O)=O`, for which the activation was -0.277%.
To `Cc1ccc(S(=O)(=O)N(C)C[C@@H]2Oc3c(NC(=O)Nc4ccccc4)cccc3C(=O)N([C@H](C)CO)C[C@H]2C)cc1` belongs 0.069%; to `Cc1cccc(NC(=O)CSc2nc3[nH]ncc3c(=O)[nH]2)c1`, -0.483%; to `COCCCn1c(-c2cccs2)nc2nc3ccccc3nc21`, 42.8% (active).
The same measure for `COc1ccc(C2=NN(C(=O)c3cccnc3)C(c3ccccc3)C2)cc1` (centres undefined): -2.28%; for `COC(=O)C1=CN(c2c(C)cc(C)cc2C)C(N)=C(C#N)C1c1cccc(F)c1` (centres undefined): -0.0735%.
The same measure for `O=C(CCCn1c(=O)c2sccc2n(CC(=O)NCC2CCCO2)c1=O)NCc1ccco1` (centres undefined): 8.64%; for `COc1ccc2c3c(n(C)c2c1)[C@@H](CO)N(C(=O)c1cnccn1)CC31CCN(C(C)=O)CC1`: -0.0775%; for `CC(=O)OCC1(O)CC23CCC4c5ccoc5CCC4(C)C2CCC1C3` (centres undefined): 0.708%.
For `Cc1noc(C)c1NC(=O)Nc1ccc2c(c1)CC(=O)N([C@@H](C)CO)C[C@@H](C)[C@@H](CN(C)Cc1ccc(Cl)c(Cl)c1)O2`, the activation is 449% (active).
To `CO[C@H]1CN(C)C(=O)c2cc(NC(=O)c3cc(C)on3)ccc2OC[C@@H](C)N(C(C)=O)C[C@H]1C` belongs -0.127%; to `C[C@@H](CN1C2=NC[C@@H](Cc3ccccc3)N2C[C@H]1Cc1ccc(O)cc1)NC(=O)CCC1CCCCC1`, -4.54%.
To `CCOC(=O)C1CCN(C(=O)c2ccc3c(=O)n4nc(Nc5ccccc5CC)sc4nc3c2)CC1` belongs -0.0345%.
Turning to `N#C[C@@H]1[C@@H](c2ccccc2)[C@H](CO)N1C(=O)c1cc(Cl)cc(Cl)c1`, the activation is 0.0965%.
Take `COc1ccccc1-c1ccc([C@H]2[C@H](CO)N(C(=O)C3CC3)C23CN(C(C)=O)C3)cc1`: the activation is -0.188%.
As to `C[C@H](CO)N1C[C@H](C)[C@H](CN(C)Cc2ccc(C(=O)O)cc2)Oc2ccc(NC(=O)NC3CCCCC3)cc2C1=O`, the activation is 1.59%.
The same measure for `COc1ccc(C2c3[nH]c4ccccc4c3C[C@H]3C(=O)N(CC(C)C)CC(=O)N23)c(OC)c1` (some centres undefined): 61.1% (active); for `Cc1cc(N2CCN(C(=O)OC(C)(C)C)C[C@H]2C)ccc1N1CCN(Cc2ccccc2)[C@H](C)C1`: 0.115%.
The same measure for `CCCc1ccc(S(=O)(=O)N2CCN(C(=O)c3cc(C)on3)CC2)cc1`: -0.187%.
The same measure for `COC(=O)C(C)NC(=O)COc1ccc2ccccc2c1` (centres undefined): 0.228%.
In the case of `COC(=O)C[C@@H]1CC[C@@H]2[C@H](COc3ccc(NC(=O)Nc4cccc(F)c4)cc3C(=O)N2C)O1`, the activation was 59.2% (active).
Take `CC1(C(=O)Nc2cccc3c2CCCC3)CCN1C(=O)C1(c2ccccc2)CC1` (centres undefined): the activation was 0.283%.
To `COc1ccc(C2/C(=C(/O)c3ccccc3)C(=O)C(=O)N2C)c(OC)c1` (centres undefined) belongs 0.122%.
In the case of `CC1=C(C(=O)N2CCOCC2)CC(CC(=O)NCc2ccco2)C(=O)N1Cc1ccc(F)cc1` (centres undefined), the activation was 8.96%.
To `COC(=O)C[C@@H]1CC[C@@H]2[C@H](COc3ccc(NC(=O)c4cccc(F)c4)cc3C(=O)N2C)O1` belongs 0.16%; to `COc1ccc(C(=O)Nc2ccccc2C(=O)N2CCN(c3ccccc3)CC2)cc1`, 0.169%; to `C[C@H]1CN([C@@H](C)CO)C(=O)Cc2cc(NC(=O)Nc3ccc(F)cc3)ccc2O[C@H]1CN(C)C(=O)Nc1ccc(C(F)(F)F)cc1`, 29.7% (active).
For the molecule `CCCC(=O)Nc1ccc2c(c1)C(=O)N(C)[C@@H]1CC[C@H](CC(=O)Nc3cn(C)nc3C)O[C@H]1CO2`, the activation is -0.018%.
With `C[C@@H]1CN([C@H](C)CO)C(=O)c2cc(NC(=O)Nc3ccc4c(c3)OCO4)ccc2O[C@@H]1CN(C)Cc1ccc(C(F)(F)F)cc1`, the activation is 0.0795%.
To `C[C@H](CO)N1C[C@H](C)[C@@H](CN(C)Cc2ccc(C(F)(F)F)cc2)OCc2ccccc2-c2c(n(C)c3ccccc23)C1=O` belongs -0.577%; to `CC(C)NC(=O)N(C)C[C@H]1Oc2ccc(NC(=O)CCC(F)(F)F)cc2CC(=O)N([C@@H](C)CO)C[C@@H]1C`, 50.4% (active).
The same measure for `COc1ccccc1CCn1cnc(-c2ccccc2)c1C(C)C`: -0.038%; for `C[C@H](CO)N1C[C@H](C)[C@@H](CN(C)Cc2ccc(C(=O)O)cc2)Oc2ccc(NC(=O)Cn3cnnn3)cc2CC1=O`: 2.12%; for `C[C@H]1CN([C@@H](C)CO)C(=O)c2cccc(NC(=O)Nc3ccc(C(F)(F)F)cc3)c2O[C@H]1CN(C)C(=O)NC1CCCCC1`: -0.0925%.
To `COC(=O)C[C@@H]1CC[C@H]2[C@H](COc3ccc(NC(=O)c4ccccc4F)cc3C(=O)N2C)O1` belongs 0.0145%; to `CC(C)NC(=O)N(C)C[C@@H]1Oc2c(NC(=O)c3cnccn3)cccc2C(=O)N([C@@H](C)CO)C[C@@H]1C`, 88.4% (active); to `COCCCNC(=O)C[C@H]1C[C@@]2(C(=O)OC)C(=C[C@H](C(C)(C)C)O[C@@H]2C)N(Cc2ccc3c(c2)OCO3)C1=O`, -0.0885%.
With `COC(=O)N1Cc2ccnnc2CC1c1ccccc1Br` (centres undefined), the activation was -0.184%.

Values taken from PubChem BioAssay AID686992 (Broad Institute, 2013).
